pEC50, pIC50: −log10 of the molar value. Activity calls are given as the source filed them. The calls are words filed in the database; no cut-off is given here.
Key:
CCRF-CEM = assay: Cytostatic activity against human CEM cells assessed as inhibition of proliferation after 72 hrs by Coulter cell counting method; format: functional, cell-based
In short: (§1)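 (5–7.5) × 10⁴ tumor cells per well were exposed to test compound at 37 °C in humidified CO₂. Incubation ran 48 h for L1210 and 72 h for CEM and HeLa. Cells were then counted in a Coulter counter. IC₅₀ is the concentration that inhibits cell proliferation by 50%.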

L1210 = assay: Cytostatic activity against mouse L1210 cells assessed as inhibition of proliferation after 48 hrs by Coulter cell counting method; format: functional, cell-based; details: L1210, 48 h; in short: as §1
HeLa = assay: Cytostatic activity against human HeLa cells assessed as inhibition of proliferation after 72 hrs by Coulter cell counting method; format: functional, cell-based; in short: as §1
Felid alphaherpesvirus 1 = assay: Antiviral activity against Feline herpesvirus 1 infected in HEL cells assessed as inhibition of virus-induced cytopathogenicity; format: functional, organism-based; details: for pEC50: Felid alphaherpesvirus 1, HEL
In short: (§2)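 Confluent host-cell monolayers in 96-well plates were inoculated with 100 CCID₅₀ of virus while exposed to a range of test compound concentrations. Cytopathic effect was scored once it was complete in untreated infected controls. EC₅₀ is the concentration that reduces virus-induced cytopathogenicity by 50%.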

Human alphaherpesvirus 2 = assay: Antiviral activity against HSV-2 infected in HEL cells assessed as inhibition of virus-induced cytopathogenicity; format: functional, organism-based; in short: as §2
Human alphaherpesvirus 1 = assay: Antiviral activity against HSV-1 infected in HEL cells assessed as inhibition of virus-induced cytopathogenicity; format: functional, organism-based; in short: as §2
Influenza A virus H3N2 = assay: Antiviral activity against Influenza A virus H3N2 infected in MDCK cells assessed as inhibition of virus-induced cytopathogenicity; format: functional, organism-based
In short: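 Confluent MDCK cell cultures were infected in the presence of varying compound concentrations. Cytopathicity was recorded once complete in untreated virus-infected controls, scored visually and by MTS colorimetric assay. EC50 is the concentration that reduced virus-induced cytopathogenicity by 50%.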

[1] = Cytotoxicity against MDCK cells assessed as reduction in cell viability by MTS assay; format: cell-based, Canis lupus familiaris; details: dog
In short: (§3)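 Uninfected host cells were exposed to test compound, and viability was read by the colorimetric MTS assay. CC₅₀ is the concentration causing a 50% decrease in cell viability.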

[2] = Cytotoxicity against feline CRFK cells assessed as reduction in cell viability by MTS assay; format: cell-based, Felis catus; details: cat; in short: as §3

SMILES	pIC50 (CCRF-CEM)	pIC50 (L1210)	pIC50 (HeLa)	other results
CC1(C)O[C@@H]([C@@H](O)P(=O)(OCc2ccccc2)OCc2ccccc2)[C@@H](Cn2cc(Cn3cnc4c(N)ncnc43)nn2)O1	3.85	4.01	< 3.70	–
Cn1cnc2c1c(=O)n(Cc1cn(C[C@H](OCc3ccccc3)[C@@H](O)P(=O)(OCc3ccccc3)OCc3ccccc3)nn1)c(=O)n2C	4.09	4.15	4.11	–
CCOP(=O)(CCCn1cc(Cn2c(=O)n(C(=O)c3ccccc3)c(=O)c3ccccc32)nn1)OCC	–	–	–	pEC50 (Felid alphaherpesvirus 1): 4.62
O=C(c1ccccc1)n1c(=O)ccn(Cc2cn(C[C@H](OCc3ccccc3)[C@H](O)P(=O)(OCc3ccccc3)OCc3ccccc3)nn2)c1=O	4.68	4.68	4.24	inhibition (Human alphaherpesvirus 2): inactive; inhibition (Human alphaherpesvirus 1): inactive
O=c1ccn(Cc2cn(C[C@H](OCc3ccccc3)[C@H](O)P(=O)(OCc3ccccc3)OCc3ccccc3)nn2)c(=O)[nH]1	4.04	4.07	4.18	inhibition (Felid alphaherpesvirus 1): inactive
Cn1c(=O)c2c(nc(Cl)n2Cc2cn(C[C@H](OCc3ccccc3)[C@H](O)P(=O)(OCc3ccccc3)OCc3ccccc3)nn2)n(C)c1=O	4.60	4.66	4.07	–
Cc1cn(Cc2cn(C[C@H](OCc3ccccc3)[C@@H](O)P(=O)(OCc3ccccc3)OCc3ccccc3)nn2)c(=O)[nH]c1=O	< 3.70	< 3.70	< 3.70	pEC50 (Influenza A virus H3N2): 4.70; CC50 [1]: > 100 µM; MCC [1]: > 100 µM
Nc1ncnc2c1ncn2Cc1cn(C[C@H](OCc2ccccc2)[C@H](O)P(=O)(OCc2ccccc2)OCc2ccccc2)nn1	4.12	4.34	4.10	–
CC(=O)Nc1ccn(Cc2cn(C[C@@H]3OC(C)(C)O[C@H]3[C@@H](O)P(=O)(OCc3ccccc3)OCc3ccccc3)nn2)c(=O)n1	< 3.70	< 3.70	< 3.70	–
Cn1c(=O)c2c(nc(Cl)n2Cc2cn(C[C@@H]3OC(C)(C)O[C@H]3[C@@H](O)P(=O)(OCc3ccccc3)OCc3ccccc3)nn2)n(C)c1=O	< 3.70	< 3.70	< 3.70	–
Cn1c(=O)c2c(nc(Cl)n2Cc2cn(C[C@H](OCc3ccccc3)[C@@H](O)P(=O)(OCc3ccccc3)OCc3ccccc3)nn2)n(C)c1=O	4.57	4.15	< 3.70	–
O=c1ccccn1Cc1cn(C[C@H](OCc2ccccc2)[C@@H](O)P(=O)(OCc2ccccc2)OCc2ccccc2)nn1	4.05	4.20	4.35	–
CC(=O)Nc1ccn(Cc2cn(C[C@H](OCc3ccccc3)[C@@H](O)P(=O)(OCc3ccccc3)OCc3ccccc3)nn2)c(=O)n1	3.77	3.82	< 3.70	–
O=C(c1ccccc1)n1c(=O)c2ccccc2n(Cc2cn(C[C@H](OCc3ccccc3)[C@H](O)P(=O)(OCc3ccccc3)OCc3ccccc3)nn2)c1=O	5.33	5.33	5.29	pEC50 (Human alphaherpesvirus 2; Human alphaherpesvirus 2, HEL): 5.40; pEC50 (Human alphaherpesvirus 1; Human alphaherpesvirus 1, HEL): 5.54; pEC50 (Felid alphaherpesvirus 1): 5.40; MCC [2]: ≥ 4 µM
Nc1ncnc2c1ncn2Cc1cn(C[C@H](OCc2ccccc2)[C@@H](O)P(=O)(OCc2ccccc2)OCc2ccccc2)nn1	4.11	4.18	4.09	–
O=c1ccn(Cc2cn(C[C@H](OCc3ccccc3)[C@@H](O)P(=O)(OCc3ccccc3)OCc3ccccc3)nn2)c(=O)[nH]1	< 3.70	< 3.70	< 3.70	–
CC(=O)Nc1ccn(Cc2cn(C[C@H]3OC(C)(C)O[C@H]3[C@@H](O)P(=O)(OCc3ccccc3)OCc3ccccc3)nn2)c(=O)n1	< 3.70	< 3.70	< 3.70	–
Cc1cn(Cc2cn(C[C@H](O)[C@@H](O)P(=O)(O)O)nn2)c(=O)[nH]c1=O	< 3.70	< 3.70	< 3.70	–
O=c1cnn(Cc2cn(C[C@H](OCc3ccccc3)[C@H](O)P(=O)(OCc3ccccc3)OCc3ccccc3)nn2)c(=O)[nH]1	4.09	4.15	3.91	–
Cn1c(=O)c2c(ncn2Cc2cn(C[C@H](OCc3ccccc3)[C@@H](O)P(=O)(OCc3ccccc3)OCc3ccccc3)nn2)n(C)c1=O	4.15	4.15	4.10	–

Reference: ChEMBL document CHEMBL3352515, “Design, synthesis, antiviral and cytostatic activity of ω-(1H-1,2,3-triazol-1-yl)(polyhydroxy)alkylphosphonates as acyclic nucleotide analogues” (Bioorg Med Chem, 2014)
